Source: PubChem (Johns Hopkins Ion Channel Center)
Compounds with a hit are over-represented: about 3.1% of the library has one in this group of screens.
hERG protect: hERG rescue from dofetilide block, primary screen, cell-based, CHO-hERG, FluxOR thallium flux, dofetilide IC70. Voltage-gated inwardly rectifying potassium channel KCNH2 (Homo sapiens), Q12809. dofetilide IC70 present. activation (rescue from dofetilide block), less the hit threshold, % at 10 µM. actives 0.51% (n = 310,000). AID 1511, 2009;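 active = activation above the mean of controls blocked by dofetilide plus 5 SD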;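 also: thallium influx through hERG after potassium depolarization seen as dye fluorescence rise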
KCNQ1 act: potentiators or activators of KCNQ1 channel, primary screen, cell-based, thallium flux, high-throughput; actives 0.35% (n = 310,000); B-score at 10 µM; CHO-K1 KCNQ1, thallium flux FluxOR fluorescence; stronger effect = higher value; Potassium voltage-gated channel subfamily KQT member 1 (Homo sapiens), P51787;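 active = fluorescence ratio B-score, a plate-corrected score, at least three library SD, with initial intensity B-score within 5 SD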
Target sequence (P51787 whole entry, looked up): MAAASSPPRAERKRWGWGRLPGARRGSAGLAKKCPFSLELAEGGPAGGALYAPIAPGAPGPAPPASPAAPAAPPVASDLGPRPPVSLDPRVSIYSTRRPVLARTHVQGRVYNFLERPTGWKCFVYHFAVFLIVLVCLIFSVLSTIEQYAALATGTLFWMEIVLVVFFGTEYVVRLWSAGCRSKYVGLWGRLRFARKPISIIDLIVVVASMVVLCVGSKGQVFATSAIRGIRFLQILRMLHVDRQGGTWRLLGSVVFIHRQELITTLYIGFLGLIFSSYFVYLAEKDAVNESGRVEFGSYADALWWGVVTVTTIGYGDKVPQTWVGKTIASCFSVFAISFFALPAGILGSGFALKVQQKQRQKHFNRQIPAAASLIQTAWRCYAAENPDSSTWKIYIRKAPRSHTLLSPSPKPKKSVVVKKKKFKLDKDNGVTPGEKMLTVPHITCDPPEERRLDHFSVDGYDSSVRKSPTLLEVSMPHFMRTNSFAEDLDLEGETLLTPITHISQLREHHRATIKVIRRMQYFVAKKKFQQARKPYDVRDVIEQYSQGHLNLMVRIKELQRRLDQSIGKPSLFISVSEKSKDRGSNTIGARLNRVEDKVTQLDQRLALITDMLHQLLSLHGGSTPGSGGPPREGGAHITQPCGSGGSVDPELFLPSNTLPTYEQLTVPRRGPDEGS
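Material: CHO-K1 cells stably expressing KCNQ1. Medium: assay buffer for compound exposure, DMSO matched across wells. Reagent: K+/Tl+ depolarizing stimulus. Compound dosing: single-concentration screen. Times: 37 °C overnight plating, 90-min dark dye load, 20-min compound pretreatment. Technique: FluxOR Tl+ flux fluorescence.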
KCNQ1 block: inhibitors of human KCNQ1 channel, primary screen, cell-based, thallium flux, high-throughput | B-score at 10 µM | CHO-K1 KCNQ1, FluxOR thallium flux fluorescence; stronger effect = higher value | actives 1.3% (n = 310,000) | AID 2642, 2010;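 active = compounds whose thallium flux B-score, printed positive for inhibition, exceeds three library SD while starting fluorescence stays within three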;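 also: channel opened by potassium depolarization with thallium stimulus after 20 min compound exposure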
KCNK3 block: human KCNK3 channel inhibitors, primary screen, CHO cells, FluxOR thallium flux, B-score. B-score at 10 µM. Potassium channel subfamily K member 3 (Homo sapiens), O14649. AID 602410, 2012. actives 0.84% (n = 340,000). FluxOR fluorescence; stronger effect = lower value;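 active = B-score under library mean minus 4 SD, starting fluorescence ratio at most library mean plus 5 SD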;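 also: more negative B-score means stronger inhibition of thallium flux through KCNK3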
KCNK9 block: KCNK9 potassium channel inhibitors, primary screen, HEK293 cells, thallium flux; Potassium channel subfamily K member 9 (Homo sapiens), Q9NPC2; FluxOR thallium flux fluorescence; stronger effect = lower value; B-score at 10 µM; actives 1.2% (n = 310,000);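 active = ratio B-score over 3 SD below the library mean, with starting fluorescence within 5 SD of its mean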;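 also: negative B-score means less thallium flux so channel inhibition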
The depositor's hits bear a star; i = inactive; x = no result shown; ! = a repeat was not active.

SMILES | hERG protect | KCNQ1 act | KCNQ1 block | KCNK3 block | KCNK9 block
CCN1CC=C2C(C#N)=C(N)C(C#N)(C#N)C(CCc3ccccc3)C2C1 (stereo unspecified) | x | x | x | i | x
Nc1nc(SCC(=O)N2CCCC2)[nH]c(=O)c1NC(=O)c1cccs1 | -8 | i | i | i | i
CCOc1ccc(C(=O)N/N=C/c2c(C)[nH]c(=O)[nH]c2=O)cc1 | -17 | i | i | x | i
CC(C)(NC(=O)c1ccccc1)c1nc2ccccc2s1 | -13 | i | i | i | i
CCCc1nc2oc3c(NCCN(C)C)ncnc3c2c2c1CCCC2 | -7 | 8* | i | i | i
Cc1ccc(N2CC(NS(=O)(=O)c3cc(F)ccc3F)CC2=O)cc1C (stereo unspecified) | -7 | i | i | i | i
CC(C)CSC1=NSC2=NC(=O)/C(=C\c3cccs3)C(=N)N12 | -1 | 8* | i | i | i
CCCN1Cc2cccc(C(=O)Nc3ccc(C)cc3)c2C1=O | -11 | i | i | i | i
Cc1ccc(-n2c(SCC(=O)N3CC(=O)Nc4ccccc43)nc3ccccc3c2=O)cc1C | -15 | i | i | i | i
O=C1C(Cl)=C(NS(=O)(=O)c2ccc([N+](=O)[O-])cc2)C(=O)c2ccccc21 | -23 | i | 6* | i | i
Cc1cc(-c2nnc(SCC(=O)Nc3ccc(C(F)(F)F)cc3)n2C)no1 | 6.2* | i | i | i | i
CC(=O)/C(=N/Nc1ccccc1[N+](=O)[O-])N1CCCc2ccccc21 | -8 | i | 7* | i | -7.1*
CC(=NO)C1CCC2C3CCC4=CC(=NO)CCC4(C)C3C(=O)CC12C (stereo unspecified) | x | x | x | i | x
Cc1cc(S(=O)(=O)N2CCN(CC(=O)NCCc3cccs3)CC2)ccc1Br | x | x | x | i | x
COc1cc2c(cc1NC(=O)CSc1ccccn1)oc1ccccc12 | -9 | i | i | i | -7.3*
CCCn1nc([N+](=O)[O-])c(C(C#N)c2nc3ccccc3o2)c(Cl)c1=O (stereo unspecified) | -16 | i | 6* | i | i
CCc1ccccc1NC(=O)CCNC(=O)Cn1ccc2ccccc2c1=O | -3 | i | i | i | i
COc1cccc(OCCCOc2ccc([N+](=O)[O-])cc2Cl)c1 | -6 | i | i | i | i
Cc1cc(C=C2C(=O)c3ccccc3C2=O)c(C)n1C | -5 | i | i | i | i
Cc1nn(-c2ccccc2)c(C)c1/C=N/NC(=O)c1cccs1 | -7 | i | i | i | -7.8*
COC(=O)c1c(C)oc(C)c1S(=O)(=O)NCc1ccc(Cl)cc1Cl | -4 | i | i | i | -7.5*
Cc1ccc(S(=O)(=O)Nc2cccc3c2O[C@H](CN(C)C(=O)Nc2ccc(C(F)(F)F)cc2)[C@@H](C)CN([C@H](C)CO)C3=O)cc1 | x | x | x | i | x
COc1cc(OC)cc(C(=O)N[C@H](C(=O)OCc2cc(=O)oc3cc(C)ccc23)C(C)C)c1 | -9 | i | i | i | i
CC(CNS(=O)(=O)c1ccccc1)(c1ccccc1)N1CCCCC1 (stereo unspecified) | -11 | i | i | i | i
Cc1ccc(NC(=O)COc2ccccc2C(=O)NCCN(C)C)cc1 | 6.9* | i | i | x | i
SMILES | hERG protect | KCNQ1 act | KCNQ1 block | KCNK3 block | KCNK9 block
O=C(Nc1cccnc1)c1ccc(N2CCOCC2)c([N+](=O)[O-])c1 | -8 | i | i | i | i
COc1ccc(C(=O)COC(=O)C2COc3ccccc3O2)cc1F (stereo unspecified) | x | x | x | i | x
O=C(Nc1nc(-c2ccccc2)cs1)c1ccco1 | -12 | i | i | i | i
Cc1cc(-c2nn(-c3ccccc3F)cc2CNCCc2cnccn2)c(C)s1 | -14 | i | i | i | i
CC1=CC(=C(C#N)c2nc3ccccc3s2)C=C(C)N1Cc1ccco1 | -7 | i | i | -13* | i
CCOC(=O)c1cc(NC(=O)c2cccs2)ccc1N1CCOCC1 | 4.7* | i | i | i | i
O=C(NC(=S)NCCC1=CCCCC1)c1ccc(Br)o1 | 20* | 33* | i | i | i
COC(=O)CSc1nc2cc(Cl)ccc2c(=O)n1C1CCCC1 | -16 | i | i | i | i
Nc1ncnc2c1ncn2[C@@H]1O[C@H](CNCc2ccccc2OCc2ccc(Cl)cc2Cl)[C@@H](O)[C@H]1O | x | x | x | i | x
Cc1ccc(C)c2c1[nH]c1ccc([N+](=O)[O-])cc12 | -7 | i | 8* | i | i
COc1ccc(/C=N\NC(=O)c2ccccc2Br)cc1COc1c(F)c(F)cc(F)c1F | -9 | i | 6* | i | i
COc1ccc(NC(=O)c2ccc3c(SCC(=O)O)c4c(nc3c2)CCCC4)cc1Cl | 7.8* | i | i | x | i
CCOCCCNC(=O)C(NC(=O)Cc1cccs1)c1ccc(C)cc1 (stereo unspecified) | 12* | i | i | i | i
Cc1ccc(Cc2cc(-c3ccc(C)cc3)n[nH]c2=O)cc1 | -9 | i | i | i | i
CCn1c(CNC(=O)c2ccc3c(c2)OCO3)nnc1SCC(=O)Nc1cc(C)ccc1OC | -16 | i | 8* | i | i
O=C(NC(=S)NC1CCCc2ccccc21)c1ccc(F)cc1 (stereo unspecified) | -8 | 9* | i | i | i
Cc1nn(C(C)(C)C)c(C)c1/C=N/OC(=O)Nc1ccc(Cl)cc1 | -15 | i | 7* | i | i
Cc1ccc(C)c(NC(=S)NCc2cccn2C)c1 | -12 | i | i | x | i
CC(C)(C)OC(=O)NCCCCCNC(=O)c1[nH]cnc1C(=O)N[C@@H](CCCCNC(=O)OC(C)(C)C)C(=O)OC(C)(C)C | -11 | i | i | i | i
N#Cc1ccccc1S(=O)(=O)N1CCN(c2nc(-c3cccnc3)nc3ccccc23)CC1 | x | x | x | i | x
COc1cc2c(cc1OC)CN(C(=O)Cc1ccc(OC)c(S(=O)(=O)N3CCOCC3)c1)CC2 | 2 | i | i | i | i
CNS(=O)(=O)c1ccc(NC(=O)c2cnn3c(C(F)F)cc(-c4ccccc4)nc23)cc1 | -12 | i | i | i | i
O=c1cc(-c2ccccc2)oc2cc(O)ccc12 | x | x | x | i | x
CC(=O)c1ccc2c(c1)c(C#N)c1ccccc1[n+]2[O-] | -23 | i | 11* | i | i
O=C(Cn1c(=O)c2c(ncn2Cc2ccccc2)n(Cc2ccccc2)c1=O)N1CCc2ccccc21 | -9 | 7* | i | i | i
COc1ccc(NC(=O)c2cn(-c3ccccc3)nc2-c2cc3ccccc3o2)cc1 | -5 | i | 7* | i | i
CC(=O)Nc1cccc(-c2nnc3c4ccccc4c(C)nn23)c1 | 52* | i | i | x | i
